Measured values reported in BindingDB's records for doi:10.1016/j.bmcl.2011.11.010 (Ludwig-Maximilians-University Munich, 2011).

Target: T1, Beta-galactoside-binding lectin (Gallus gallus, UniProt P07583)
T1 sequence (P07583 whole entry): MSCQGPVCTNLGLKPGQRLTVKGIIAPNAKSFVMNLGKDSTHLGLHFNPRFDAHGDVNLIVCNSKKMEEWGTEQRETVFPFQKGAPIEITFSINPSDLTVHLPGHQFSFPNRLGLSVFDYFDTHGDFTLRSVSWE
Experiment: Inhibition of binding of biotinylated chicken galectin-1B to surface immobilized asialofetuin by solid phase assay
Method in brief: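 Asialofetuin was adsorbed to microtiter wells at a constant coating amount, and its N-glycans served as ligand. Biotinylated lectin at a lectin-specific concentration was added with inhibitor. IC50 (mM) was normalized to lactose, and potency was expressed relative to free lactose. Assays were run in triplicate across up to five independent series.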

OC[C@H]1O[C@@H](O[C@H]2[C@H](O)[C@@H](O)[C@H](O)O[C@@H]2CO)[C@H](O)[C@@H](O)[C@H]1O [Lactose, anhydrous]
IC50: 4 mM
